Screening results (PubChem)
OXTR potentiator = human OXTR potentiators, primary screen, fluorescence, CHO-OTR cells, Fluo-8 calcium | Fluo-8 calcium fluorescence, potentiator mode; 0% = oxytocin EC15, 100% = EC100 | actives 0.061% (n = 320,000) | AID 2445, 2010 | activation, % at 3 µM | Oxytocin receptor (Homo sapiens), P30559;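 active = activation above that plate's cutoff, the mean activation of tested compounds plus 3 SD, cut at about 6.6% in these data, passing the limit was not always enough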
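Assay system: CHO cell line stably expressing human OTR. Reagent: EC15 oxytocin agonist. Dosing: single dose, 3.0 µM nominal final compound concentration. Timing: compound 6 min at room temperature before oxytocin, 100 s read. Signal: kinetic Fluo-8 calcium fluorescence. Controls: oxytocin EC15 low and EC100 high.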
TAAR1 ag = human TAAR1 agonists, primary screen, Fluo-8 calcium fluorescence, CHO RD-HGA16 cells. Trace amine-associated receptor 1 (Homo sapiens), Q96RJ0. vehicle wells 0%, saturating PEA agonist 100%. activation, % at 3 µM. actives 0.99% (n = 360,000). AID 624467, 2012;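 active = activation above the mean activation of all test compounds in the run plus 3 SD, cut at about 38% in these data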
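Repeats: no replicates (n 1) | Material: CHO-derived RD-HGA16 cells with stable Gα16 and human TAAR1 | Technique: Kinetic Fluo-8 calcium fluorescence | Schedule: 17-24 h seeding, 75 min 37 °C dye, 30 min RT | Evaluation: % activation from peak over basal fluorescence ratio, DMSO-to-PEA scaled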
V1R ag counter = agonists of human V1a receptor, primary screen, counter-screen for OXTR agonist project, fluorescence, CHO-V1R cells | activation, % at 3 µM | Vasopressin V1a receptor (Homo sapiens), P37288 | actives 0.25% (n = 320,000) | Fluo-8 calcium fluorescence, agonist mode; 0% DMSO, 100% 3 nM vasopressin;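 active = activation above the mean activation of all tested compounds plus 3 SD, per screening run, cut at about 20% in these data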;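 note: signal is peak over basal fluorescence ratio across a 100 second FLIPR read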
Target sequence (P37288 whole entry, looked up): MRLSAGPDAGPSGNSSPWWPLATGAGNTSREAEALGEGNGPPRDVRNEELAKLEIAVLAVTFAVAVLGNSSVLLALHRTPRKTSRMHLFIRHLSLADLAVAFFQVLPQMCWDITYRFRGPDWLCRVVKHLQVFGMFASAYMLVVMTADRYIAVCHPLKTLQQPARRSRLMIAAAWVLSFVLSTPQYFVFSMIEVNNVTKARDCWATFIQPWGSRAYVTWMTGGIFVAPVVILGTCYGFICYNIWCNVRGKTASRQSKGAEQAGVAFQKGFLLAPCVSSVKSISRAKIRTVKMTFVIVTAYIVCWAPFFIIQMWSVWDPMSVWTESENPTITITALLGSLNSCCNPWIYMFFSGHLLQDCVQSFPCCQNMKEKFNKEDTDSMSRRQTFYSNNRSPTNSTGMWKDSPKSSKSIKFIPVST
OXTR agonist = human OXTR agonists, primary screen, fluorescence, CHO-OTR cells, Fluo-8 calcium. Oxytocin receptor (Homo sapiens), P30559. Fluo-8 calcium fluorescence; normalized: DMSO 0%, oxytocin 100%. activation, % at 3 µM. actives 0.32% (n = 320,000). AID 2435, 2010;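 active = activation above the mean of all tested compounds plus 3 SD, cutoff set per screening run, cut at about 20% in these data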;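 note: peak over basal fluorescence ratio from a 100 s FLIPR kinetic read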
TAAR1 antag = human TAAR1 antagonists, primary screen, Fluo-8 calcium fluorescence, CHO RD-HGA16 cells | Trace amine-associated receptor 1 (Homo sapiens), Q96RJ0 | antagonist | inhibition, % at 3 µM | actives 1.5% (n = 360,000) | AID 624466, 2012;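 active = inhibition above a per-plate cutoff, the mean inhibition of test compounds on that plate plus 3 SD, cut at about 49% in these data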
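Test system: RD-HGA16 CHO cells with stable hTAAR1 and Gα16 / Probe or stimulus: EC80 β-phenethylamine stimulus / Times: seeding 17-24 h prior, 75-min 37 °C, 30-min RT dye loading / Detection: Fluo-8 calcium-sensitive fluorescence / Read-out basis: % inhibition scaled between DMSO and EC80 PEA controls / Repeats: singlicate, one well per test compound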
Hits are given with their value; . = inactive; / = no result shown. Compounds with a hit are over-represented: about 2.3% of the library has one in this group of screens.

SMILES | OXTR potentiator | TAAR1 ag | V1R ag counter | OXTR agonist | TAAR1 antag
Cc1ccccc1-c1cc(C(=O)NCc2cccc(C(F)(F)F)c2)n(CC2CC(c3cccnc3)=NO2)n1 (centres undefined) | . | . | . | . | 55
COc1ccccc1CCNC(=O)c1cc(-c2ccccn2)nc2ccccc12 | / | . | / | / | 52
CCN=C(NCC)SC1CC(=O)N(c2ccccc2)C1=O (centres undefined) | . | . | . | . | 51
COc1cc(C=C2C(=O)C=CC2=O)ccc1O | / | 43.3 | / | / | .
Cc1cccc(NC(=S)N(CCCN2CCOCC2)Cc2ccco2)c1 | . | . | . | . | .
N#CC1=C(N)Oc2cc(O)c(Cl)cc2C1c1cccnc1 (centres undefined) | / | . | / | / | .
Cc1ccc(-n2cc(CN3CCC(CO)(Cc4cccc(C(F)(F)F)c4)CC3)cn2)cc1 | . | 43.8 | . | . | .
COC(=O)c1c(-c2ccc(OC)cc2)oc2ccc(-c3ccc(OC)nc3)cc12 | . | . | . | . | .
CCCC(=O)OC[C@H]1CN(C2CCCC2)S(=O)(=O)c2c(Oc3ccccc3)cccc2O1 | / | . | / | / | .
C=CCN=C1NC(c2cccc(Cl)c2)C(C(=O)OC)=C(C)N1Cc1ccc(C(F)(F)F)cc1 (centres undefined) | / | . | / | / | .
O=C(COC(=O)CN1C(=O)C2CCCCC2C1=O)NNC(=O)c1ccc(Cl)cc1 (centres undefined) | . | . | . | . | .
Oc1ccc(CNCC2COc3ccccc3O2)cc1 (centres undefined) | . | 38 | . | . | .
O=C(CSc1ncccc1C(=O)O)NCCC1=CCCCC1 | . | 95.7 | . | . | 77.1
Cc1ccccc1NC(=O)Cc1nc(COC(=O)COc2ccccc2C(C)C)cs1 | . | . | . | . | 54.6
COCCCNC(=O)C[C@H]1C[C@@]2(C(=O)OC)C(=C[C@H](C(C)C)O[C@@H]2C2CC2)N(Cc2ccccc2)C1=O | / | . | / | / | .
COc1cccc(/C=C2\SC(=S)N(CCCC(=O)N(CCO)c3ccccc3)C2=O)c1 | . | . | . | . | 49
CC(C)/C=C1\CC/C(=C\c2ccc(N(C)C)cc2)C1=O | . | 57 | 59 | 69 | 72
CCC(C)[C@H](NS(=O)(=O)c1ccc(C)cc1)C(=O)N1CCC(C(=O)N2CCC(C(N)=O)CC2)CC1 (some centres undefined) | . | . | . | . | .
O=C(O)c1ccc(COc2ccc(CO)cc2Cl)cc1 | . | . | . | . | .
Cc1cc(C)nc(-n2nc(C)cc2NC(=O)CN2CCCC(C)C2)n1 (centres undefined) | . | . | . | . | .
O=C(CCN1C(=O)NC2(CCCC2)C1=O)Nc1ccc(-c2nc3ccccc3s2)cc1 | . | . | . | . | 68
Cc1nc2ccccc2c(=O)n1/N=C/c1ccccc1F | . | . | . | . | .
O=C(c1ccc(N2CCN(C(=O)c3ccc(F)cc3F)CC2)cc1)c1cccc(F)c1 | . | . | . | . | 62.7
Cc1cc(C(=O)CSc2nc3ccccc3[nH]2)c(C)n1C | . | . | . | . | .
COc1ccc(CN(C)C(=O)C(CCSC)NS(=O)(=O)c2ccc3c(c2)OCCO3)c(OC)c1OC (centres undefined) | / | . | / | / | 56
CCCc1cc(=O)oc2c3c(cc(OCC(=O)NCc4ccncc4)c12)OC(C)(C)CC3 | . | . | . | . | 48.9
Cc1cc(Nc2cccc(F)c2)nc(NCc2ccccc2)n1 | . | . | . | . | .
NC(Cc1ccc(C(F)(F)F)cc1)c1csc(NC(=O)NCCc2ccccc2)n1 (centres undefined) | / | . | / | / | .
O=C(NCCc1cn2ccccc2n1)c1cc(COc2ccc3ncccc3c2)on1 | . | . | . | . | 86.7
CCOC(=O)c1sc(NC(=O)c2cc(-c3ccc(C)cc3)nc3ccccc23)c(C#N)c1C | . | . | . | . | .
